The M2OR odorant receptor database

The compounds below were run against T1, OR2W1 (Homo sapiens) (UniProt Q9Y3N9). Conditions: stereoisomer not certain.
T1 sequence (whole entry): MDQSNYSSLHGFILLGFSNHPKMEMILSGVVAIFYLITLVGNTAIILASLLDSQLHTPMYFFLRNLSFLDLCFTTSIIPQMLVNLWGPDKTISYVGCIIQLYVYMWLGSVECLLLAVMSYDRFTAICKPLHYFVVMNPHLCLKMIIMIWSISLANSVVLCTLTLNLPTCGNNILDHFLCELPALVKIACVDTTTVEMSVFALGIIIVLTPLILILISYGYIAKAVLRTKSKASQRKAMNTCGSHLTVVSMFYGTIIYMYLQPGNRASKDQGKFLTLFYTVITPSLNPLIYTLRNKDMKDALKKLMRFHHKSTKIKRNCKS
In short: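 Transient luciferase assays in mammalian cell lines were common, though methods varied by source. The values come from published papers and their supplementary material, with extra details from the original authors when needed. Responsive refers to a measured signal the original authors judged statistically different from baseline, and non-responsive (inactive) to the remainder.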

Odorant receptor agonist call, active:
C=C(C)C1CCC(C)C(=O)C1 (stereo not given), CC(=O)CC(=O)CC(C)C, CCOC(=O)CCC(C)C, CCCCCC(=O)CC, CCCC(=O)C(C)=O, CCCCCCCCC(=O)O, CCCCCCC(C)=O, CCCCCCCO, CCCCCC(=O)CC(C)=O, CCCCCCCCS

Odorant receptor agonist call, inactive:
CC(C)CCO, Cc1cccc(C)c1O, CCCc1ccc(O)c(OC)c1, c1ccccc1, CC(=O)C=CC1=C(C)CCCC1(C)C, CC(C)CCCCCCCCCCC=O, CCCCCO, CCc1ccc(O)c(OC)c1, CCCCCCC(=O)[O-].[H+], O=C(O)C=Cc1ccc(O)cc1, CCC(C(=O)O)c1ccccc1 (stereo not given), CCC(=O)C1=NCCC1, O=C(O)CCc1ccccc1, CCCCC(=O)O, CC=O, C=Cc1ccc(OCCCCOc2ccc(C=C)cc2)cc1, C=CCOC(=O)CCCCCC, CSC, CCCCCCCCC=CC=O, CC(=O)C(C)C(C)=O, CC(=O)Oc1ccccc1, CC(=O)C1=NCCS1, CCCC(=O)C(C)CC (stereo not given), CC(C)=CC1CC(C)CCO1 (stereo not given), CCC(C)c1nccnc1OC (stereo not given)
